Test results published in ChEMBL document CHEMBL1123850, “Estrogenic affinity labels: synthesis, irreversible receptor binding, and bioactivity of aziridine-substituted hexestrol derivatives” (J Med Chem, 1987).
Each block holds one compound with its values, some of them ahead of it. Calls of active or inactive are those of the source. The calls are words filed in the database; no cut-off is given here.

What was measured:
MCF7 [1] = assay: Effect on 10e-9 M estradiol stimulation of MCF-7 cell proliferation at 3E-7M: Weak antagonistic; assay type: functional, cell-based; conditions: Homo sapiens, filed as antagonist
[2] = target: T1, Estrogen receptor (Ovis aries) (UniProt P49885+Q9TU15); assay: Time dependent irreversible binding to estrogen receptor by inactivation-exchange assay; Good; assay type: protein assay
MCF7 [3] = assay: Effect on 10e-9 M estradiol stimulation of MCF-7 cell proliferation at 4x10E-8M; Agonistic; assay type: functional, cell-based; conditions: Homo sapiens, filed as agonist
Outline: (§1)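 MCF-7 human breast cancer cells kept 1 week in phenol red-free IMEM with 5% charcoal dextran-treated calf serum, then seeded at ca. 0.5 x 10^5 cells/flask. Next day switched to phenol red- and insulin-free medium holding compound, estradiol (10^-9 M), hydroxytamoxifen or 0.1% ethanol vehicle, renewed every 48 h. Cells counted after 8 days. Agonism is growth relative to estradiol; antagonism is suppression of estradiol-stimulated growth.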

MCF7 [4] = assay: Effect on 10e-9 M estradiol stimulation of MCF-7 cell proliferation at 4x10E-8M; Agonist; assay type: functional, cell-based; conditions: Homo sapiens, filed as agonist
[5] = target: T1, Estrogen receptor (Ovis aries); assay: Time dependent irreversible binding to estrogen receptor by inactivation-exchange assay; No; assay type: protein assay
[6] = target: T1, Estrogen receptor (Ovis aries); assay: Time dependent irreversible binding to estrogen receptor by inactivation-exchange assay; Weak; assay type: protein assay
MCF7 [7] = assay: Effect on 10e-9 M estradiol stimulation of MCF-7 cell proliferation at 3x10E-7M; potent agonistic; assay type: functional, cell-based; conditions: Homo sapiens, filed as agonist
MCF7 [8] = assay: Effect on 10e-9 M estradiol stimulation of MCF-7 cell proliferation at 3x10E-7M; very weak; assay type: functional, cell-based; conditions: Homo sapiens; outline: as §1
MCF7 [9] = assay: Effect on 10e-9 M estradiol stimulation of MCF-7 cell proliferation at 3x10E-7M;weak agonistic; assay type: functional, cell-based; conditions: Homo sapiens, filed as partial agonist; outline: as §1
MCF7 [10] = assay: Effect on 10e-9 M estradiol stimulation of MCF-7 cell proliferation at 3x10E-8M; Agonistic; assay type: functional, cell-based; conditions: Homo sapiens, filed as agonist
MCF7 [11] = assay: Effect on 10e-9 M estradiol stimulation of MCF-7 cell proliferation at 10e-8 M; assay type: functional, cell-based; conditions: Homo sapiens, filed as agonist

Structure (SMILES): CC[C@H](c1ccc(O)cc1)[C@@H](CCCCN1CC1)c1ccc(O)cc1
- Activity (MCF7 [1]): Partial antagonist
- Irreversible binding [2]: Time-dependent effect

Structure (SMILES): CC[C@H](c1ccc(O)cc1)[C@@H](CSCCCN(C)C)c1ccc(O)cc1
- Activity (MCF7 [3]): Agonist

Structure (SMILES): CC[C@H](c1ccc(O)cc1)[C@@H](CSCCN1CC1)c1ccc(O)cc1
- Activity (MCF7 [4]): Agonist
- Irreversible binding [5]: inactive

Structure (SMILES): CC[C@H](c1ccc(O)cc1)[C@@H](C(=O)OCCN1CC1)c1ccc(O)cc1
- Irreversible binding [6]: Partially active
- Activity (MCF7 [7]): Agonist

Structure (SMILES): CC[C@H](c1ccc(O)cc1)[C@@H](CCCCN1CCNCC1)c1ccc(O)cc1
- Activity (MCF7 [8]): inactive

Structure (SMILES): CC[C@H](c1ccc(O)cc1)[C@@H](C(=O)CCCCN(C)C)c1ccc(O)cc1
- Activity (MCF7 [9]): Partial agonist

Structure (SMILES): CC[C@H](c1ccc(O)cc1)[C@@H](CSCCCN1CC1)c1ccc(O)cc1
- Activity (MCF7 [10]): Agonist
- Irreversible binding [2]: Time-dependent effect

- Irreversible binding [5]: inactive
Structure (SMILES): CC[C@H](c1ccc(O)cc1)[C@@H](C(=O)N1CC1)c1ccc(O)cc1
- Activity (MCF7 [7]): Agonist

Structure (SMILES): CC[C@H](c1ccc(O)cc1)[C@@H](C(=O)OCCCN1CC1)c1ccc(O)cc1
- Irreversible binding [6]: Partially active
- Activity (MCF7 [7]): Agonist

Structure (SMILES): CC[C@H](c1ccc(O)cc1)[C@@H](C(=O)CCCCN1CC1)c1ccc(O)cc1
- Activity (MCF7 [11]): Agonist
- Irreversible binding [2]: Time-dependent effect
